According to ChEMBL document CHEMBL4177648, “Benzofuran-dihydropyridine hybrids: A new class of potential bone anabolic agents” (Bioorg Med Chem, 2017):
Activity calls are given as the source filed them. The rule behind the calls is not given here.

What was measured:
Calvarial osteoblast [1] = experiment: Anabolic activity in rat calvarial osteoblasts assessed as induction of alkaline phosphatase activity at 1 pM after 48 hrs in presence of beta-glycerophosphate and ascorbic acid by p-nitrophenyl phosphate substrate based assay (reference value: 1 to 1.21); type: functional
Calvarial osteoblast [2] = experiment: Anabolic activity in rat calvarial osteoblasts assessed as induction of alkaline phosphatase activity at 1 uM after 48 hrs in presence of beta-glycerophosphate and ascorbic acid by p-nitrophenyl phosphate substrate based assay (reference value: 1 to 1.21); type: functional
Calvarial osteoblast [3] = experiment: Anabolic activity in rat calvarial osteoblasts assessed as induction of alkaline phosphatase activity at 10 nM after 48 hrs in presence of beta-glycerophosphate and ascorbic acid by p-nitrophenyl phosphate substrate based assay (reference value: 1 to 1.21); type: functional
Calvarial osteoblast [4] = experiment: Anabolic activity in rat calvarial osteoblasts assessed as induction of alkaline phosphatase activity at 100 pM after 48 hrs in presence of beta-glycerophosphate and ascorbic acid by p-nitrophenyl phosphate substrate based assay (reference value: 1 to 1.21); type: functional
Calvarial osteoblast [5] = experiment: Anabolic activity in rat calvarial osteoblasts assessed as induction of alkaline phosphatase activity at 100 uM after 48 hrs in presence of beta-glycerophosphate and ascorbic acid by p-nitrophenyl phosphate substrate based assay (reference value: 1 to 1.21); type: functional
Calvarial osteoblast [6] = experiment: Upregulation of Col1 mRNA levels in rat calvarial osteoblasts at 1 uM after 48 hrs by qRT-PCR analysis relative to control; type: functional
How it was run: (§1)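 Rat pup calvarial osteoblasts were treated for 48 h with compound. Total RNA was extracted with TRIzol and checked by A260 and A260/A280. qRT-PCR used 45 cycles (94 °C, 62 °C, 72 °C steps) and was normalised to GAPDH. Fold change is over untreated cells; n=5, mean ± SEM.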

Calvarial osteoblast [7] = experiment: Upregulation of Osx mRNA levels in rat calvarial osteoblasts at 1 uM after 48 hrs by qRT-PCR analysis relative to control; type: functional; how it was run: as §1
Calvarial osteoblast [8] = experiment: Upregulation of Bmp2 mRNA levels in rat calvarial osteoblasts at 1 uM after 48 hrs by qRT-PCR analysis relative to control; type: functional; how it was run: as §1
Calvarial osteoblast [9] = experiment: Upregulation of ALP mRNA levels in rat calvarial osteoblasts at 1 uM after 48 hrs by qRT-PCR analysis relative to control; type: functional; how it was run: as §1
Calvarial osteoblast [10] = experiment: Induction of mineralization in rat calvarial osteoblasts at 1 uM after 21 days by Alizarin-red dye based assay; type: functional, cell-based
How it was run: (§2)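 Rat pup calvarial osteoblasts were seeded at 1×10^4 cells/well in differentiation medium with compound. Medium was changed every other day for 21 days. Cells were fixed in 4% paraformaldehyde and stained with 40 mM Alizarin red (pH 4.5). Stain was extracted with 10% acetic acid, heated to 85 °C, and neutralised with NH4OH. Absorbance was read at 405 nm.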

Calvarial osteoblast [11] = experiment: Upregulation of Runx2 mRNA levels in rat calvarial osteoblasts at 1 uM after 48 hrs by qRT-PCR analysis relative to control; type: functional; how it was run: as §1
Calvarial osteoblast [12] = experiment: Anabolic activity in rat calvarial osteoblasts assessed as induction of alkaline phosphatase activity after 48 hrs in presence of beta-glycerophosphate and ascorbic acid by p-nitrophenyl phosphate substrate based assay; type: functional, cell-based
Calvarial osteoblast [13] = experiment: Upregulation of Runx2 mRNA levels in rat calvarial osteoblasts at 10 nM after 48 hrs by qRT-PCR analysis relative to control; type: functional; how it was run: as §1
Calvarial osteoblast [14] = experiment: Upregulation of ALP mRNA levels in rat calvarial osteoblasts at 10 nM after 48 hrs by qRT-PCR analysis relative to control; type: functional; how it was run: as §1
Calvarial osteoblast [15] = experiment: Induction of mineralization in rat calvarial osteoblasts at 10 nM after 21 days by Alizarin-red dye based assay; type: functional, cell-based; how it was run: as §2
Calvarial osteoblast [16] = experiment: Upregulation of Bmp2 mRNA levels in rat calvarial osteoblasts at 10 nM after 48 hrs by qRT-PCR analysis relative to control; type: functional; how it was run: as §1
Calvarial osteoblast [17] = experiment: Upregulation of Osx mRNA levels in rat calvarial osteoblasts at 10 nM after 48 hrs by qRT-PCR analysis relative to control; type: functional; how it was run: as §1
Calvarial osteoblast [18] = experiment: Upregulation of Col1 mRNA levels in rat calvarial osteoblasts at 10 nM after 48 hrs by qRT-PCR analysis relative to control; type: functional; how it was run: as §1

SMILES | OD (Calvarial osteoblast [1]) | OD (Calvarial osteoblast [2]) | OD (Calvarial osteoblast [3]) | OD (Calvarial osteoblast [4]) | OD (Calvarial osteoblast [5]) | fold change (FC) (Calvarial osteoblast [6]) | fold change (FC) (Calvarial osteoblast [7]) | fold change (FC) (Calvarial osteoblast [8]) | fold change (FC) (Calvarial osteoblast [9]) | Activity (Calvarial osteoblast [10]) | fold change (FC) (Calvarial osteoblast [11]) | EC50 (Calvarial osteoblast [12]) | fold change (FC) (Calvarial osteoblast [13]) | fold change (FC) (Calvarial osteoblast [14]) | Activity (Calvarial osteoblast [15]) | fold change (FC) (Calvarial osteoblast [16]) | fold change (FC) (Calvarial osteoblast [17]) | fold change (FC) (Calvarial osteoblast [18])
CCOC(=O)C1=C(C)NC2=C(C(=O)CCC2)C1c1cc(C(C)CC)c2oc(C(=O)c3ccc([N+](=O)[O-])cc3)cc2c1 (stereo not given) | 1.12 | 0.69 | 0.89 | 0.82 | 0.37 | – | – | – | – | – | – | – | – | – | – | – | – | –
COC(=O)C1=C(C)NC2=C(C(=O)CCC2)C1c1cc(C(C)(C)C)c2oc(C(=O)c3ccc(OC)cc3)cc2c1 (stereo not given) | 1.19 | 1.17 | 1.07 | 1.01 | 0.32 | – | – | – | – | – | – | – | – | – | – | – | – | –
CCC(C)c1cc(C2C(C(=O)OC)=C(C)NC3=C2C(=O)CCC3)cc2cc(C(=O)c3ccc(OC)cc3)oc12 (stereo not given) | 1.37 | 1.34 | 1.09 | 1.34 | 0.37 | – | – | – | – | – | – | – | – | – | – | – | – | –
CCc1cc(C2C(C(=O)OC)=C(C)NC3=C2C(=O)CC(C)(C)C3)cc2cc(C(=O)c3ccc(OC)cc3)oc12 (stereo not given) | 1.26 | 1.2 | 1.19 | 0.73 | 0.18 | – | – | – | – | – | – | – | – | – | – | – | – | –
CCC(C)c1cc(C2C(C(=O)OC)=C(C)NC3=C2C(=O)CC(C)(C)C3)cc2cc(C(=O)c3ccc([N+](=O)[O-])cc3)oc12 (stereo not given) | 0.98 | 0.76 | 1.06 | 1.03 | 0.3 | – | – | – | – | – | – | – | – | – | – | – | – | –
CCOC(=O)C1=C(C)NC2=C(C(=O)CCC2)C1c1cc(CC)c2oc(C(=O)c3ccc(OC)cc3)cc2c1 (stereo not given) | 1.32 | 1.8 | 1.64 | 1.49 | 0.41 | 2 - 5.5 | 2 - 5.5 | 2 - 5.5 | 2 - 5.5 | Active | 2 - 5.5 | 10000 nM | – | – | – | – | – | –
CCC(C)c1cc(C2C(C(=O)OC)=C(C)NC3=C2C(=O)CC(C)(C)C3)cc2cc(C(=O)c3ccc(OC)cc3)oc12 (stereo not given) | 0.97 | 1.26 | 1.14 | 0.64 | 0.29 | – | – | – | – | – | – | – | – | – | – | – | – | –
CCc1cc(C=O)cc2cc(C(=O)c3ccc(OC)cc3)oc12 | 1.09 | 1.03 | 1.24 | 1.11 | 0.29 | – | – | – | – | – | – | – | – | – | – | – | – | –
COc1ccc(C(=O)c2cc3cc(C=O)cc(C(C)(C)C)c3o2)cc1 | 1.33 | 1.26 | 1.7 | 1.5 | 0.59 | – | – | – | – | – | – | – | – | – | – | – | – | –
CCC(C)c1cc(C2C(C(=O)OC)=C(C)NC3=C2C(=O)CCC3)cc2cc(C(=O)c3ccc(C)cc3)oc12 (stereo not given) | 0.99 | 0.84 | 1.17 | 1.12 | 0.25 | – | – | – | – | – | – | – | – | – | – | – | – | –
CCC(C)c1cc(C=O)cc2cc(C(=O)c3ccc(OC)cc3)oc12 (stereo not given) | 1.35 | 1.21 | 1.59 | 1.49 | 0.58 | – | – | – | – | – | – | 10 nM | – | – | – | – | – | –
CCOC(=O)C1=C(C)NC2=C(C(=O)CCC2)C1c1cc(C(C)CC)c2oc(C(=O)c3ccc(OC)cc3)cc2c1 (stereo not given) | 0.94 | 1.37 | 1.4 | 0.99 | 0.25 | 2 - 5.5 | 2 - 5.5 | 2 - 5.5 | 2 - 5.5 | – | 2 - 5.5 | 10 nM | 2 - 5.5 | 2 - 5.5 | Active | 2 - 5.5 | 2 - 5.5 | 2 - 5.5
CCOC(=O)C1=C(C)NC2=C(C(=O)CCC2)C1c1cc(C(C)(C)C)c2oc(C(=O)c3ccc(OC)cc3)cc2c1 (stereo not given) | 1.14 | 1.77 | 1.17 | 1.14 | 0.29 | – | – | – | – | – | – | – | – | – | – | – | – | –
